Consider 3 compounds from ChEMBL document CHEMBL4392864, “Diketopiperazine-Type Alkaloids from a Deep-Sea-Derived Aspergillus puniceus Fungus and Their Effects on Liver X Receptor α” (J Nat Prod, 2019).

By IC50 is commonly meant the concentration needed to halve the response being measured. Usually EC50 stands for the midpoint of the concentration-response curve.

Assay [1] concerns Curvularia australiensis. In words: Antifungal activity against Curvularia australiensis BY01 assessed as growth inhibition at 0.6 mM measured after 48 hrs by microbroth dilution method. It is filed as functional. The note with it: BY01, 48 h, read-out: GI. Summed up:
(§1)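 Fungi were grown on PDA plates for 6−8 days at 30 °C, then the mycelia were moved into PD medium and filtered through cotton to give a spore suspension. Each well held PD medium, sample from a 10 mg/mL DMSO stock at about 0.6 mM, and spores (1 × 10^6 CFU). DMSO served as the negative control. OD600 was read at 0 and 48 h at 28 °C and percent growth inhibition calculated.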

In assay [2] the target is Indoleamine 2,3-dioxygenase 1 (Homo sapiens, UniProt P14902). Nature of the assay: Inhibition of recombinant human IDO1 expressed in Escherichia coli […] preincubated for 15 mins followed by substrate addition and measured after 60 mins.
Sequence of Indoleamine 2,3-dioxygenase 1 (P14902 whole entry): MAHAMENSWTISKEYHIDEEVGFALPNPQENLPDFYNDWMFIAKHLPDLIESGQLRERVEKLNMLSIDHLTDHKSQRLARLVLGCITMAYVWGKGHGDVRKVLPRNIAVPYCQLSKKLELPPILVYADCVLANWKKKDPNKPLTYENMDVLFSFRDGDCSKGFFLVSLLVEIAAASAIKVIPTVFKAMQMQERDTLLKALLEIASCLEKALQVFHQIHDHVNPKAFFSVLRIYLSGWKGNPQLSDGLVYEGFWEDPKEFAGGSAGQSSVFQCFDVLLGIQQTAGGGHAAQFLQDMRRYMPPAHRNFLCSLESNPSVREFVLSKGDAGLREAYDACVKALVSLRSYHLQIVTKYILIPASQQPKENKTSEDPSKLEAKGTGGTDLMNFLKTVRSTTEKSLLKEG
In assay [3] the target is Tyrosine-protein phosphatase non-receptor type 6 (Homo sapiens, UniProt P29350). Nature of the assay: Inhibition of recombinant human SHP1 expressed in Escherichia coli […] preincubated for 15 mins followed by substrate addition and measured after 60 mins. Summed up:
(§2)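 Recombinant human phosphatases were expressed in E. coli and purified. Enzyme and compound were preincubated for 15 min at room temperature in pH 6.5 buffer (50 mM HEPES, 100 mM NaCl, 1 mM EDTA, 1 mM DTT). Buffer containing 50 mM pNPP was then added and the mix incubated for 60 min at 37 °C. Product p-nitrophenol was read at 405 nm. Assays were run in triplicate and IC50 derived.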

The target in assay [4] is T1, Oxysterols receptor LXR-alpha (Homo sapiens, UniProt Q13133).
T1 sequence (Q13133 whole entry): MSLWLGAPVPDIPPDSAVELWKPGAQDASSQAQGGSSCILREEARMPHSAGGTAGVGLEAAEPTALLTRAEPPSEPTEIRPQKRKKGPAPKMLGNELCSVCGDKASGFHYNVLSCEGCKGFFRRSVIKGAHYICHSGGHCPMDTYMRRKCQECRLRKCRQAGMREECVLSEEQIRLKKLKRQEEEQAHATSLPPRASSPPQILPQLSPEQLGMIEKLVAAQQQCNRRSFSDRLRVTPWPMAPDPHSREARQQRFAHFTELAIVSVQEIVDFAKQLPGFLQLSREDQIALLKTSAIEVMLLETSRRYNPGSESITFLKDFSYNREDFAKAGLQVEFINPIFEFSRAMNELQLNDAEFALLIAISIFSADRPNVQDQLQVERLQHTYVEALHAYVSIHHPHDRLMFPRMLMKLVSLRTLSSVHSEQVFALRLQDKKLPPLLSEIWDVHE
In words: Transactivation of recombinant GAL4-fused human LXRalpha LBD (163 to 447 residues) expressed in human L02 cells measured after 24 hrs by luciferase reporter gene assay. It is filed as cell-based.

In assay [5] the target is L-lactate dehydrogenase A chain (Homo sapiens) (UniProt P00338). In words: Inhibition of recombinant human LDHA expressed in Escherichia coli […] preincubated for 15 mins followed by substrate addition and measured after 60 mins.
Assay [6] relates to Pyricularia oryzae. In words: Antifungal activity against Pyricularia oryzae HNM 1003 assessed as growth inhibition at 0.6 mM measured after 48 hrs by microbroth dilution method. It is filed as functional. Particulars: HNM 1003, 48 h, read-out: GI.
The subject of assay [7] is Fusarium oxysporum. In words: Antifungal activity against Fusarium oxysporum HNM 1003 assessed as growth inhibition at 0.6 mM measured after 48 hrs by microbroth dilution method. It is filed as functional. Particulars: HNM 1003, 48 h, read-out: GI. A digest of the protocol: as §1
(Dilution methods test growth across graded concentrations, often in twofold steps.)

Assay [8] concerns Colletotrichum gloeosporioides. In words: Antifungal activity against Colletotrichum gloeosporioides HNM 1003 assessed as growth inhibition at 0.6 mM measured after 48 hrs by microbroth dilution method. The format is functional. Particulars: HNM 1003, 48 h, read-out: GI. Summed up: as §1
Assay [9] has as its target T2, Tyrosine-protein phosphatase non-receptor type 9 (Homo sapiens, UniProt P43378).
T2 sequence (P43378 whole entry): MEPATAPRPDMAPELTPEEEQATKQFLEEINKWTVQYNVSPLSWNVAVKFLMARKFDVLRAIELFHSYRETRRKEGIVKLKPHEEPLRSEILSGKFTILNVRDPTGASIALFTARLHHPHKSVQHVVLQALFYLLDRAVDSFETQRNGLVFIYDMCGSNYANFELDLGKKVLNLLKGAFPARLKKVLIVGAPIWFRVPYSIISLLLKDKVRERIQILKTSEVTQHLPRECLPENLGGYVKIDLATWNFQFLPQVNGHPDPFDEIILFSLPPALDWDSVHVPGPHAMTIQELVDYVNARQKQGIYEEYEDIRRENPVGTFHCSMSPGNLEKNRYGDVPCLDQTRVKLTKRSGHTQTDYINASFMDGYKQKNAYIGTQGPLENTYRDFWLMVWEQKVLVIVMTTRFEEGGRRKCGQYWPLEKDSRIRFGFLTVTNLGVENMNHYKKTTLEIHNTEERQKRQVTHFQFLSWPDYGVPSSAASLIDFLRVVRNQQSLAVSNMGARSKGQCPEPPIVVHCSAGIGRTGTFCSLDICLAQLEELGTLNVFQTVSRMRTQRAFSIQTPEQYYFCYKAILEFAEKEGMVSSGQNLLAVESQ
In words: Inhibition of recombinant human MEG2 expressed in Escherichia coli […] preincubated for 15 mins followed by substrate addition and measured after 60 mins. Summed up:
as §2

Assay [10] deals with T3, Tyrosine-protein phosphatase non-receptor type 1 (Homo sapiens, UniProt P18031).
T3 sequence (P18031 whole entry): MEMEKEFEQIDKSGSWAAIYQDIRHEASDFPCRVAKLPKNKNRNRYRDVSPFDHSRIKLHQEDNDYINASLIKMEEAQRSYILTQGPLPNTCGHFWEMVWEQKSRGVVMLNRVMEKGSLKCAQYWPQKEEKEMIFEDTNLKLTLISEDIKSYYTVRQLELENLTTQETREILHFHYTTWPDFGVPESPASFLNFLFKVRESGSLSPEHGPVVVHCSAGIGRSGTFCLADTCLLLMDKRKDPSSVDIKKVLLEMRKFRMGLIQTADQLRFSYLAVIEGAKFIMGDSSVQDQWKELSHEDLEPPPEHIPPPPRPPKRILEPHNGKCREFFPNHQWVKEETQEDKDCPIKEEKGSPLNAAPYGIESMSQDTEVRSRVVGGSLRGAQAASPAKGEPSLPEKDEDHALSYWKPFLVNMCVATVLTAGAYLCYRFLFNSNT
In words: Inhibition of recombinant human PTP1B expressed in Escherichia coli […] preincubated for 15 mins followed by substrate addition and measured after 60 mins. Summed up: as §2

The target in assay [11] is T4, Tyrosine-protein phosphatase non-receptor type 11 (Homo sapiens, UniProt Q06124).
T4 sequence (Q06124 whole entry): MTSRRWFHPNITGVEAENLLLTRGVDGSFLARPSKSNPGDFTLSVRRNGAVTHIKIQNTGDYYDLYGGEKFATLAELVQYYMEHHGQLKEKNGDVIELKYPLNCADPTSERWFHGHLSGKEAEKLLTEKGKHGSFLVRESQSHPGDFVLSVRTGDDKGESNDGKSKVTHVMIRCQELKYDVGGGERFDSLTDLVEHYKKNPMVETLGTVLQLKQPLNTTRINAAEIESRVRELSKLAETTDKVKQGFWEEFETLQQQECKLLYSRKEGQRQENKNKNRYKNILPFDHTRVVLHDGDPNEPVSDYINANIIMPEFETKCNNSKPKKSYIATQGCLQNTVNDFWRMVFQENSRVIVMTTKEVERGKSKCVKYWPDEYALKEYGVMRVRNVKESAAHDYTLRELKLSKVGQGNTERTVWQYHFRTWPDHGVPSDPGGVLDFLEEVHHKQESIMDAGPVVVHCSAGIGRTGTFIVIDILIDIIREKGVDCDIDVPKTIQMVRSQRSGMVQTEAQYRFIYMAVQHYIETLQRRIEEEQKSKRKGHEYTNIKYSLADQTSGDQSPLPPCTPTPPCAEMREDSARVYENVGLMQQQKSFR
Nature of the assay: Inhibition of recombinant human SHP2 expressed in Escherichia coli […] preincubated for 15 mins followed by substrate addition and measured after 60 mins. Summed up: as §2

In assay [12] the target is T5, Tyrosine-protein phosphatase non-receptor type 2 (Homo sapiens, UniProt P17706).
T5 sequence (P17706 whole entry): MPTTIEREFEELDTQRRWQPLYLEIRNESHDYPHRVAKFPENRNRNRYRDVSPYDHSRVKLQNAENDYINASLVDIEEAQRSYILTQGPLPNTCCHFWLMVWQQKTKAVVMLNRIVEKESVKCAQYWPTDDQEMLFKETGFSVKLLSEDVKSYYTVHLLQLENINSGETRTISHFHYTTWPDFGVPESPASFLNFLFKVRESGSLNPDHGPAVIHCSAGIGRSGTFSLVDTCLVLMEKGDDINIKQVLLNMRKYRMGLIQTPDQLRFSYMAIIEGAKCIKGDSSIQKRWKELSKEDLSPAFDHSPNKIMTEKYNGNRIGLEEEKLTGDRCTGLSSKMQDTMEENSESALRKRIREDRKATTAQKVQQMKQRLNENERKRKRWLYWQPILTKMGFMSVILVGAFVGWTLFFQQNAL
Nature of the assay: Inhibition of recombinant human TCPTP expressed in Escherichia coli […] preincubated for 15 mins followed by substrate addition and measured after 60 mins. Summed up: as §2

Calls of active or inactive are those of the source. The rule behind the calls is not given here.

Sequence of Tyrosine-protein phosphatase non-receptor type 6 (P29350 whole entry): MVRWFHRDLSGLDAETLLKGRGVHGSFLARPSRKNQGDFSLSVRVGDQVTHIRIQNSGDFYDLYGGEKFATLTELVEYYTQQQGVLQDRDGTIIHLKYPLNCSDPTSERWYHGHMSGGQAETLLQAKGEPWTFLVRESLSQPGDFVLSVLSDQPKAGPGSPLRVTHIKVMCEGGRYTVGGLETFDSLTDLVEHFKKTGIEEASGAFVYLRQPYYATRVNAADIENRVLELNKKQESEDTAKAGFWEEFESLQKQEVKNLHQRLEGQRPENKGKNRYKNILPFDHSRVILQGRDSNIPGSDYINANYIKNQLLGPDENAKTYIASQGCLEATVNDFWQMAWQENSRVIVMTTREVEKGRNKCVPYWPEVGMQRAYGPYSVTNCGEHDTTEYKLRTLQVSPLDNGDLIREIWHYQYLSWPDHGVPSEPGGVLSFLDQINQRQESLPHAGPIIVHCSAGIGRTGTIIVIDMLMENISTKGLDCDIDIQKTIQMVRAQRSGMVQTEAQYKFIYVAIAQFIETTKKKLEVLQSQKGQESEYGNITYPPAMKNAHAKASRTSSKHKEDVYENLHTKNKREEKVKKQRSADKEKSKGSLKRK

For `C[C@@H]1C(=O)N[C@](O)(Cc2ccccc2)c2nc3c(c(=O)n21)C=CC=CO3`, the inhibition of growth at 600 µM in [1], in assay [6], in [7] and in assay [8] was less than 50% throughout. The half-maximal inhibitory concentration (IC50) in [2], in [3], in assay [9], in assay [10], in assay [11] and in [12] was 14 to 87 µM throughout. In addition, in [4], the concentration giving a half-maximal response (EC50) is 47 µM. Moreover, the inhibition entry in assay [5] was “inactive”.

Regarding `CC[C@@H](C)C1=C2N=C3OC=CC=C[C@]3(OC)C(=O)N2[C@@H](Cc2ccccc2)C(=O)N1`, the inhibition of growth at 600 µM in assay [1], in [6], in assay [7] and in assay [8] was less than 50% in each case. Further, the IC50 in assay [2], in assay [3], in assay [9], in [10], in assay [11] and in [12] was 14 to 87 µM in each case. The EC50 in [4] came out at 41 µM. The inhibition entry in assay [5] is “inactive”.

Take `C[C@@H]1C(=O)N/C(=C\c2ccccc2)c2nc3c(O)cccc3c(=O)n21`: the inhibition of growth at 600 µM in assay [1], in [6], in assay [7] and in [8] was less than 50% in each case. For the same compound, the IC50 in assay [2], in assay [3], in assay [9], in assay [10], in [11] and in assay [12] was 14 to 87 µM each time. Also, in assay [4], the concentration for a half-maximal effect (EC50) turned out to be 1.7 µM. The inhibition result in assay [5] was “inactive”.
